Source: ChEMBL document CHEMBL1255526, “Fused tricyclic pyrrolizinones that exhibit pseudo-irreversible blockade of the NK1 receptor” (Bioorg Med Chem Lett, 2010)

How the values were obtained:
Substance-P receptor [1] = molecular target: T1, Substance-P receptor (Homo sapiens, UniProt P25103); assay: Antagonist activity at human recombinant NK1 receptor expressed in CHO cells assessed as remaining substance P level at 100 nM after 30 mins by [H3]-inositol phosphate release assay; format: functional, cell-based
Summary of the method: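 CHO cells with recombinant human NK1 receptor, 2.5 × 10⁴ per well, plated overnight, then prelabelled overnight at 37 °C with [3H]-myo-inositol (10–25 Ci/mmol) in inositol-free medium with 0.02% BSA. LiCl 10 mM in HEPES-buffered inositol-free DMEM, 15 min. Antagonist at 100 nM or DMSO for 30 min, then substance P for 30 min. Stopped with formic acid. [3H]-inositol phosphate captured on yttrium silicate SPA beads, 2 h. Reported as % substance P response remaining.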

Substance-P receptor [2] = molecular target: T1, Substance-P receptor; assay: Displacement of [125I]substance P from human NK1 receptor expressed in CHO cells; format: cell-based
Summary of the method: (§1)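 Radioligand binding: [125I]substance P displaced from human NK1 receptor expressed in CHO cells; IC50 determined. Also run with 50% serum added (human, dog, rhesus, rat or gerbil) to measure the serum shift.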

Substance-P receptor [3] = molecular target: T1, Substance-P receptor; assay: Displacement of [125I]substance P from human NK1 receptor expressed in CHO cells in presence of 50% human serum; format: cell-based; summary of the method: as §1
[4] = Binding affinity to calcium channel
Summary of the method: (§2)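 Ion channel binding assay; IC50 values calculated for sodium channel and for calcium channel (Dlz site).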

[5] = molecular target: T2, Nuclear receptor subfamily 1 group I member 2 (Homo sapiens, UniProt O75469); assay: Inhibition of human PXR induction
T2 sequence (O75469 whole entry): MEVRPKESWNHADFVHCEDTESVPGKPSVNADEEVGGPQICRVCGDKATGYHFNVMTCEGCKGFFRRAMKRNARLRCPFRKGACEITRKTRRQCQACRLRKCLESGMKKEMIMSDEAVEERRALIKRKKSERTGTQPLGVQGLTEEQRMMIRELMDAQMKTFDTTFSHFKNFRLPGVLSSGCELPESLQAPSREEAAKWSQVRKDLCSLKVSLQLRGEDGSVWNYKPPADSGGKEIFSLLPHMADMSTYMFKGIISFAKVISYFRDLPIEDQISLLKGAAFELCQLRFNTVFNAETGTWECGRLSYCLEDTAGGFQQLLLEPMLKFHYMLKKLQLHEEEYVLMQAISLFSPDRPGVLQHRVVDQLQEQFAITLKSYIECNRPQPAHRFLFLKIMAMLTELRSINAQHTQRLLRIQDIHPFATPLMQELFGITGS

[6] = Binding affinity to sodium channel; summary of the method: as §2
[7] = molecular target: T3, PXR (nuclear receptor subfamily 1 group I member 2) (Homo sapiens, UniProt O75469); assay: Inhibition of human PXR induction at 10 uM
T3 sequence (O75469 whole entry): T2 sequence (O75469 whole entry)
Summary of the method: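 Human PXR induction measured at 10 µM compound, expressed as % of maximal induction.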

[8] = Binding affinity to potassium channel IKr
Meriones unguiculatus [9] = assay: Inhibition of GR-73632-induced foot tapping in Mongolian gerbil at 3 mg/kg after 24 hrs; format: functional
Summary of the method: (§3)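 Gerbils given antagonist at the dose and pretreatment time shown (1 mg/kg at 1 h, 3 mg/kg at 24 h); foot tapping then induced with the NK1 agonist GR73632. Read-out is % inhibition of tapping; ED50 or ID50 from dose–response.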

Meriones unguiculatus [10] = species: Meriones unguiculatus; assay: Inhibition of GR-73632-induced foot tapping in Mongolian gerbil after 24 hrs; format: functional; conditions: read-out: ED50; summary of the method: as §3
Meriones unguiculatus [11] = assay: Inhibition of GR-73632-induced foot tapping in Mongolian gerbil at 1 mg/kg after 1 hr; format: functional; summary of the method: as §3

T1 sequence (P25103 whole entry): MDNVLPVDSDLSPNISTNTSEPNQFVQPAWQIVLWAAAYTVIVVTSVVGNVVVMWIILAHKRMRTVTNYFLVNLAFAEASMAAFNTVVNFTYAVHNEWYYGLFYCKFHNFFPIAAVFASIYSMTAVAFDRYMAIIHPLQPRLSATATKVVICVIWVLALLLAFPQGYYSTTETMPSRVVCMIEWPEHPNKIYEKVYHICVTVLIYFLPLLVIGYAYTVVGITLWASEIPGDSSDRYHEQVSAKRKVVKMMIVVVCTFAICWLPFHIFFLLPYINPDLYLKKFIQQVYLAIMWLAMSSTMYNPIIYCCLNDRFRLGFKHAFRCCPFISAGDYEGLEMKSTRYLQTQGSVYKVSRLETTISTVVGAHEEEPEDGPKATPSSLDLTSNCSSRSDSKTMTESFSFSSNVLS

Compound	Activity (Substance-P receptor [1]) [%]	IC50 (Substance-P receptor [2]) [nM]	IC50 (Substance-P receptor [3]) [nM]	IC50 [4] [nM]	IC50 [5] [nM]	IC50 [6] [nM]	Emax at 10 µM [7] [%]	IC50 [8] [nM]	inhibition in vivo at 3 mg/kg (Meriones unguiculatus [9]) [%]	ED50 (Meriones unguiculatus [10]) [mg/kg]	inhibition in vivo at 1 mg/kg (Meriones unguiculatus [11]) [%]
C[C@@H](O[C@H]1CN2C(=O)C3CNCC3[C@H]2[C@@H]1c1ccc(F)cc1)c1cc(C(F)(F)F)cc(C(F)(F)F)c1 (single isomer, unassigned)	46										
C[C@@H](O[C@H]1CN2C(=O)[C@H]3C[C@H](O)C[C@H]3[C@H]2[C@@H]1c1ccc(F)cc1)c1cc(C(F)(F)F)cc(C(F)(F)F)c1	35	0.08	1.7								
C[C@@H](O[C@H]1CN2C(=O)C3CNCC3[C@H]2[C@@H]1c1ccc(F)cc1)c1cc(C(F)(F)F)cc(C(F)(F)F)c1 (single isomer, unassigned) [FIRST ELUDED ISOMER]		1.5	15								
C[C@@H](O[C@H]1CN2C(=O)[C@H]3C[C@H](NCc4ccccc4)C[C@H]3[C@H]2[C@@H]1c1ccc(F)cc1)c1cc(C(F)(F)F)cc(C(F)(F)F)c1	4	0.14	1.3	210	> 25000	210	0	300	94		
C[C@@H](O[C@H]1CN2C(=O)C3CNCC3[C@H]2[C@@H]1c1ccc(F)cc1)c1cc(C(F)(F)F)cc(C(F)(F)F)c1 (stereo in doubt; 6b) [FIRST ELUDED ISOMER]		0.31	3.2	310				2710	12		
C[C@@H](O[C@H]1CN2C(=O)[C@H]3C[C@H](N)C[C@H]3[C@H]2[C@@H]1c1ccc(F)cc1)c1cc(C(F)(F)F)cc(C(F)(F)F)c1	10	0.11	1	590	> 25000	520	0	1730	100	1.33	
C[C@@H](O[C@H]1CN2C(=O)[C@@H]3C[C@H](NCc4ccccc4)C[C@@H]3[C@H]2[C@@H]1c1ccc(F)cc1)c1cc(C(F)(F)F)cc(C(F)(F)F)c1	94	1.2	13								
C[C@@H](O[C@H]1CN2C(=O)C3CNCC3[C@H]2[C@@H]1c1ccc(F)cc1)c1cc(C(F)(F)F)cc(C(F)(F)F)c1 (stereo in doubt; 6b)	60										
C[C@@H](O[C@H]1CN2C(=O)CC[C@H]2[C@@H]1c1ccc(F)cc1)c1cc(C(F)(F)F)cc(C(F)(F)F)c1	88			1580	4800	1750	50	5700	100	0.2	
C[C@@H](O[C@H]1CN2C(=O)[C@@H]3C[C@H](N)C[C@@H]3[C@H]2[C@@H]1c1ccc(F)cc1)c1cc(C(F)(F)F)cc(C(F)(F)F)c1	93	1.5	47								
C[C@@H](O[C@H]1CN2C(=O)[C@H]3C[C@@H](O)C[C@H]3[C@H]2[C@@H]1c1ccc(F)cc1)c1cc(C(F)(F)F)cc(C(F)(F)F)c1	3	0.06	0.77		4500		65		100		100
C[C@@H](O[C@H]1CN2C(=O)[C@H]3C[C@@H](N)C[C@H]3[C@H]2[C@@H]1c1ccc(F)cc1)c1cc(C(F)(F)F)cc(C(F)(F)F)c1	6	0.09	1	1230	> 25000	710	0	990	91		
C[C@@H](O[C@H]1CN2C(=O)C3CN(C4=CC(=O)CC4)CC3[C@H]2[C@@H]1c1ccc(F)cc1)c1cc(C(F)(F)F)cc(C(F)(F)F)c1 (stereo in doubt; 18b)	7										
C[C@@H](O[C@H]1CN2C(=O)C(N)C[C@H]2[C@@H]1c1ccc(F)cc1)c1cc(C(F)(F)F)cc(C(F)(F)F)c1 (stereo partly specified)	59			210	> 25000	240	7	6500	100	0.61	
C[C@@H](O[C@H]1CN2C(=O)C3CN(C4=CC(=O)CC4)CC3[C@H]2[C@@H]1c1ccc(F)cc1)c1cc(C(F)(F)F)cc(C(F)(F)F)c1 (single isomer, unassigned)	11										
C[C@@H](O[C@H]1CN2C(=O)CC(N)[C@H]2[C@@H]1c1ccc(F)cc1)c1cc(C(F)(F)F)cc(C(F)(F)F)c1 (stereo partly specified)	75			1880	> 25000	7720	1	9500	100	0.92	
C[C@@H](O[C@H]1CN2C(=O)[C@@H]3C[C@@H](NCc4ccccc4)C[C@@H]3[C@H]2[C@@H]1c1ccc(F)cc1)c1cc(C(F)(F)F)cc(C(F)(F)F)c1	58	0.14	2.3						6		81
CC[C@@]1(O)C[C@H]2[C@H]3[C@H](c4ccc(F)cc4)[C@@H](O[C@H](C)c4cc(C(F)(F)F)cc(C(F)(F)F)c4)CN3C(=O)[C@H]2C1	31	0.21	2.3								
C[C@@H](O[C@H]1CN2C(=O)[C@H]3C[C@@H](NCc4ccccc4)C[C@H]3[C@H]2[C@@H]1c1ccc(F)cc1)c1cc(C(F)(F)F)cc(C(F)(F)F)c1	2	0.17	1.8	140	> 25000		0	280	100	0.47	
CC(O[C@H]1CN2C(=O)[C@@H]3CC(N)C[C@@H]3[C@H]2[C@@H]1c1ccc(F)cc1)c1cc(C(F)(F)F)cc(C(F)(F)F)c1 (single isomer, unassigned)	61	0.66	13								
CC[C@]1(O)C[C@H]2[C@H]3[C@H](c4ccc(F)cc4)[C@@H](O[C@H](C)c4cc(C(F)(F)F)cc(C(F)(F)F)c4)CN3C(=O)[C@H]2C1	4	0.16	1.7	8420	3300		51	1770	100	0.06	
C[C@@H](O[C@H]1CN2C(=O)C3CN(C4=CC(=O)CC4)CC3[C@H]2[C@@H]1c1ccc(F)cc1)c1cc(C(F)(F)F)cc(C(F)(F)F)c1 (single isomer, unassigned) [FIRST ELUDED ISOMER]		0.17	1.9	8810				1430	32		
C[C@@H](O[C@H]1CN2C(=O)[C@H]3C[C@](C)(O)C[C@H]3[C@H]2[C@@H]1c1ccc(F)cc1)c1cc(C(F)(F)F)cc(C(F)(F)F)c1	24	0.066	1.2								
C[C@@H](O[C@H]1CN2C(=O)C3CN(C4=CC(=O)CC4)CC3[C@H]2[C@@H]1c1ccc(F)cc1)c1cc(C(F)(F)F)cc(C(F)(F)F)c1 (stereo in doubt; 18b) [FIRST ELUDED ISOMER]		0.09	1	4810				730			92
